Data taken from ChEMBL document CHEMBL1255218, “Development of molecular probes for the human 5-HT(6) receptor” (J Med Chem, 2010).
The source made the active and inactive calls. The rule behind the calls is not given here.

Columns and labels:
[1] = target: T1, 5-hydroxytryptamine receptor 6 (Homo sapiens, UniProt P50406); test: Displacement of [3H]LSD from human 5HT6 receptor expressed in HEK293 cells; assay type: cell-based
Outline: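 Membranes from HEK-293 cells stably expressing human 5-HT6R, in 50 mM Tris-HCl, 10 mM MgCl2, 0.5 mM EDTA, pH 7.4. Incubated 60 min at 37 °C with 2.5 nM [3H]LSD and competitor (10^-5 to 10^-10 M). Nonspecific binding defined with 100 μM serotonin. Filtered on 0.5% PEI-soaked filters; scintillation count. Ki by Cheng-Prusoff; 2-4 experiments in triplicate.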

[2] = target: T1, 5-hydroxytryptamine receptor 6; test: Binding affinity to human 5HT6 receptor expressed in COS7 cells assessed as emission fluorescence intensity; assay type: cell-based; conditions: COS-7
[3] = target: T1, 5-hydroxytryptamine receptor 6; test: Binding affinity to human 5HT6 receptor assessed as emission fluorescence intensity

T1 sequence (P50406 whole entry): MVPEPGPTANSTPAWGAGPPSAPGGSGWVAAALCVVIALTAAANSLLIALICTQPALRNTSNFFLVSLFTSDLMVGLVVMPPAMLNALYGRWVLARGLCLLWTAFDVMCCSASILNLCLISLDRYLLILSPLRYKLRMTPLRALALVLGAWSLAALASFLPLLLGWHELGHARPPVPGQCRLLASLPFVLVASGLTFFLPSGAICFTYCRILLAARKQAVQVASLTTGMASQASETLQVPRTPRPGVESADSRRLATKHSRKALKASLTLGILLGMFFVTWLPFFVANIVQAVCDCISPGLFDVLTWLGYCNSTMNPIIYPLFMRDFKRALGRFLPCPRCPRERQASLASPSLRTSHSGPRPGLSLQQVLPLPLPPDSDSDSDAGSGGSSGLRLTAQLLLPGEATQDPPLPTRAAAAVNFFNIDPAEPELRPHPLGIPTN

SMILES	Ki [1] [nM]	Activity [2] [a.u.]	Activity [3]
COc1ccc(N(CCCCNS(=O)(=O)c2cccc3c(N(C)C)cccc23)S(=O)(=O)c2sc3ccc(Cl)cc3c2C)cc1N1CCNCC1	747	221	–
COc1ccc(NS(=O)(=O)c2sc3ccc(Cl)cc3c2C)cc1N1CCN(CCCCCCCCNS(=O)(=O)c2cccc3c(N(C)C)cccc23)CC1	447	> 1000	–
COc1ccc(N(CCCCCCCCNS(=O)(=O)c2cccc3c(N(C)C)cccc23)S(=O)(=O)c2sc3ccc(Cl)cc3c2C)cc1N1CCNCC1	215	> 1000	–
COc1ccc(NS(=O)(=O)c2cccc3c(N(C)C)cccc23)cc1N1CCN(CCCCCCNS(=O)(=O)c2cccc3c(N(C)C)cccc23)CC1	554	287	–
COc1ccc(NS(=O)(=O)c2ccc(-c3ncc(-c4ccc(N(C)C)cc4)o3)cc2)cc1N1CCNCC1	523	–	inactive
COc1ccc(NS(=O)(=O)c2sc3ccc(Cl)cc3c2C)cc1N1CCN(CCCCCCNS(=O)(=O)c2cccc3c(N(C)C)cccc23)CC1	266	> 1000	–
Cc1c(S(=O)(=O)Nc2ccc(OCCCCCCCCNS(=O)(=O)c3cccc4c(N(C)C)cccc34)c(N3CCNCC3)c2)sc2ccc(Cl)cc12	741	700	–

Molecules with a lower Ki [1], results first:

Ki [1] [nM]	Activity [2] [a.u.]	Activity [3]	SMILES
194	450	–	COc1ccc(NS(=O)(=O)c2cccc3c(N(C)C)cccc23)cc1N1CCN(CCCCCCCCNS(=O)(=O)c2cccc3c(N(C)C)cccc23)CC1
175	> 1000	–	COc1ccc(NS(=O)(=O)c2cccc3c(N(C)C)cccc23)cc1N1CCN(CCCCNS(=O)(=O)c2cccc3c(N(C)C)cccc23)CC1
165	730	–	COc1ccc(NS(=O)(=O)c2sc3ccc(Cl)cc3c2C)cc1N1CCN(S(=O)(=O)c2cccc3c(N(C)C)cccc23)CC1
135	35	–	COc1ccc(N(S(=O)(=O)c2cccc3c(N(C)C)cccc23)S(=O)(=O)c2cccc3c(N(C)C)cccc23)cc1N1CCNCC1
90	–	–	COc1ccc(NS(=O)(=O)c2sc3ccc(Cl)cc3c2C)cc1N1CCN(CCCCCCNC(=O)CCCC[C@@H]2SC[C@@H]3NC(=O)N[C@@H]32)CC1
27	19	–	COc1ccc(N(S(=O)(=O)c2sc3ccc(Cl)cc3c2C)S(=O)(=O)c2cccc3c(N(C)C)cccc23)cc1N1CCNCC1
8	52	–	COc1ccc(NS(=O)(=O)c2cccc3c(N(C)C)cccc23)cc1N1CCNCC1
